Data set [1] relates to Human immunodeficiency virus 1. Briefly: Antiviral activity against NNRTI-resistant Human immunodeficiency virus 1 harboring reverse transcriptase Y181C mutation infected in human MT4 cells assessed decrease in p24 level after 7 days by ELISA. The format is functional, organism-based. Conditions: Human immunodeficiency virus 1, MT4, 168 h. The method, boiled down:
(§1)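 MT4 cells (4×10^4/well) were infected with 200 TCID50 HIV-1 and held 2 h at 37 °C, then serially diluted compound was added. […] The K103N and Y181C viruses came from transfecting RT-mutant plasmids into 293T/17 cells.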

Data set [2] deals with Human immunodeficiency virus 1. Put plainly: Antiviral activity against NNRTI-resistant Human immunodeficiency virus 1 harboring reverse transcriptase Y181C mutation infected in human TZM-bl cells assessed decrease in p24 level after 7 days by ELISA. The format is functional, organism-based. The settings on record: Human immunodeficiency virus 1, TZM-bl, 168 h. (In an ELISA, binding on a coated surface is turned into a signal by an enzyme label.)

Data set [3] has as its system Human immunodeficiency virus 1. Briefly: Antiviral activity against NNRTI-resistant Human immunodeficiency virus 1 harboring reverse transcriptase K103N mutation infected in human MT4 cells assessed decrease in p24 level after 7 days by ELISA. It counts as functional, organism-based. Conditions: Human immunodeficiency virus 1, MT4, 168 h. The method, boiled down:
as §1

Data set [4] has as its system Human immunodeficiency virus 1. Put plainly: Antiviral activity against NNRTI-resistant Human immunodeficiency virus 1 harboring reverse transcriptase K103N mutation infected in human TZM-bl cells assessed decrease in p24 level after 7 days by ELISA. It counts as functional, organism-based. The settings on record: Human immunodeficiency virus 1, TZM-bl, 168 h.
The subject of data set [5] is Human immunodeficiency virus 1. Put plainly: Antiviral activity against NNRTI-resistant Human immunodeficiency virus 1 A17 double mutant infected in human MT4 cells assessed decrease in p24 level after 7 days by ELISA. The format is functional, organism-based. Conditions: Human immunodeficiency virus 1, A17, MT4, 168 h. A digest of the protocol:
as §1

In data set [6] the test system is Human immunodeficiency virus 1. Put plainly: Antiviral activity against NNRTI-resistant Human immunodeficiency virus 1 A17 double mutant infected in human TZM-bl cells assessed decrease in p24 level after 7 days by ELISA. The format is functional, organism-based. The settings on record: Human immunodeficiency virus 1, A17, TZM-bl, 168 h.
Data set [7] in a line: Selectivity index, ratio of CC50 for human MT4 cells to EC50 for Human immunodeficiency virus 1 A17 infected in human MT4 cells. Conditions: read-out: Ratio CC50/EC50. It counts as toxicity, cell-based.
Data set [8] is described as follows: Selectivity index, ratio of CC50 for human TZM-bl cells to EC50 for Human immunodeficiency virus 1 A17 infected in human TZM-bl cells. The format is toxicity, cell-based. Conditions: read-out: Ratio CC50/EC50.
The nature of data set [9]: Selectivity index, ratio of CC50 for human TZM-bl cells to EC50 for Human immunodeficiency virus 1 SF33 infected in human TZM-bl cells. It counts as toxicity, cell-based. The settings on record: read-out: Ratio CC50/EC50.
Data set [10] concerns Human immunodeficiency virus 1. Briefly: Antiviral activity against Human immunodeficiency virus 1 SF33 infected in human TZM-bl cells assessed decrease in p24 level after 7 days by ELISA. The format is functional, organism-based. Conditions: Human immunodeficiency virus 1, SF33, TZM-bl, 168 h.
The target in data set [11] is Human immunodeficiency virus type 1 reverse transcriptase (Human immunodeficiency virus 1, UniProt Q72547). Put plainly: Inhibition of HIV1 reverse transcriptase after 1 hr by colorimetric assay. The method, boiled down:
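Purified recombinant wild-type RT with poly(rA)/oligo(dT)16 template-primer and serial inhibitor concentrations. Incubated 1 h at 37 °C. Incorporated biotin detected with streptavidin-alkaline phosphatase and PNPP (30 min, 37 °C), read colorimetrically.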

The nature of data set [12]: Cytotoxicity against human TZM-bl cells. It counts as cell-based.
The nature of data set [13]: Selectivity index, ratio of CC50 for human MT4 cells to EC50 for Human immunodeficiency virus 1 SF33 infected in human MT4 cells. It counts as toxicity, cell-based. The settings on record: read-out: Ratio CC50/EC50.
Data set [14] relates to Human immunodeficiency virus 1. Briefly: Antiviral activity against Human immunodeficiency virus 1 SF33 infected in human MT4 cells assessed decrease in p24 level after 7 days by ELISA. It counts as functional, organism-based. The settings on record: Human immunodeficiency virus 1, SF33, MT4, 168 h. The method, boiled down: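 MT4 cells (4×10^4/well) infected with 200 TCID50 of HIV-1 for 2 h at 37 °C, then serial dilutions of compound added. After 7 days at 37 °C, p24 measured in a commercial ELISA.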

Data set [15] in a line: Cytotoxicity against human MT4 cells after 3 days by XTT assay. It counts as cell-based. A digest of the protocol:
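Graded compound concentrations added to MT4 cells (5×10^4/well) for 3 days at 37 °C. CCK-8 reagent then added for 4 h at 37 °C to develop the XTT formazan product, and absorbance read at 450 nm. CC50 derived from percent cytotoxicity.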
Background: Tetrazolium assays rely on reduction of a dye to a coloured formazan, in cell work by metabolically active cells.

The target of data set [16] is Human immunodeficiency virus type 1 reverse transcriptase (Human immunodeficiency virus 1) (UniProt Q72547). Put plainly: Ratio of TNK651 IC50 to compound IC50 for HIV1 reverse transcriptase.
Data set [17] shares this target. Put plainly: Ratio of nevirapine IC50 to compound IC50 for HIV1 reverse transcriptase.

`CC(C)c1c(Cc2ccccc2)n(COCc2ccccc2)c(=O)[nH]c1=O`: the concentration for a half-maximal effect (EC50) in [1] was greater than 10000 nM; in data set [2], greater than 10000 nM; in data set [3], 2400 nM; in data set [4] it was greater than 10000 nM; in [5] it was greater than 10000 nM; in data set [6] it was greater than 10000 nM. The same molecule yielded an EC50 in [10] of 22 nM. In addition, the selectivity ratio in [7] is less than 8; in data set [8], less than 6; in data set [9], 2990. The molecule also displayed a half-inhibitory concentration (IC50) in data set [11] of 88 nM. Besides, half-maximal cytotoxicity in data set [12] (CC50) was put at 65800 nM.
With `CC(C)c1c(OC2CCCCC2C)cc(Cc2ccc(F)cc2)[nH]c1=O` (mixture of isomers), the concentration for a half-maximal effect (EC50) in [5] is greater than 10000 nM; in data set [6], greater than 10000 nM; in data set [14], 23 nM; in [10] it was 26 nM. The selectivity ratio was less than 6 in data set [7], less than 7 in [8], 2810 in data set [13] and 2860 in [9]. This molecule also showed a CC50 at 72 h in data set [15] of 64600 nM. In [11], this molecule returned a concentration for half-maximal inhibition (IC50) of 130 nM. Further, the cytotoxic concentration (CC50) in [12] was determined as 74500 nM.
Turning to `CC(C)c1c(OC2CCCCC2C)cc(Cc2ccc(Cl)cc2)[nH]c1=O` (mixture of isomers), the EC50 was 10400 nM in [5], greater than 10000 nM in [6], 10 nM in [14] and 23 nM in data set [10]. The selectivity ratio in [7] is 8; in data set [8], less than 10; in data set [13], 8400; in data set [9] it was 4720. Moreover, the CC50 at 72 h in data set [15] came to 84000 nM. Further, the IC50 in data set [11] stood at 160 nM. This molecule returned a CC50 in data set [12] of 109000 nM.
Regarding `CC1CCCCC1Oc1cc(CCc2ccccc2)[nH]c(=O)c1I` (mixture of isomers), the EC50 in data set [1] was found to be 170 nM; in data set [2], 296 nM; in data set [3], 17 nM; in data set [4], 100 nM; in data set [5], 281 nM; in data set [6] it was 978 nM. Further, the EC50 came to 17 nM in data set [14] and 53 nM in data set [10]. The selectivity ratio in [7] was greater than 1070; in data set [8] it was 307; in data set [13] it was greater than 17600; in [9], greater than 5660. This molecule also came in with a CC50 at 72 h in data set [15] greater than 300000 nM. Half-maximal inhibition in data set [11] (IC50) was put at 150 nM. In data set [12], this molecule had a CC50 greater than 300000 nM.
As for `CC(C)c1c(O[C@H]2CCCC[C@@H]2C)cc(CCc2ccccc2)[nH]c1=O` (racemic), the EC50 in data set [1] amounted to 190 nM; in data set [2], 63 nM; in data set [3], 18 nM; in data set [4], 75 nM; in data set [5], 90 nM; in data set [6], 139 nM. Also, the EC50 in data set [14] turned out to be 4 nM; in [10], 9 nM. For the same molecule, the selectivity ratio in [7] is greater than 3330; in data set [8], 2160; in [13] it was greater than 75000; in data set [9], greater than 33300. In data set [15], this molecule displayed a CC50 at 72 h greater than 300000 nM. Besides, the Ratio IC50 in data set [16] is 29; in data set [17], 1480. Further, the concentration for half-maximal inhibition (IC50) in [11] was 3 nM. For the same molecule, the CC50 in data set [12] is greater than 300000 nM.
Take `CC(C)c1c(O[C@H]2CCCC[C@H]2C)cc(CCc2ccccc2)[nH]c1=O` (racemic): the EC50 in [5] is greater than 10000 nM; in data set [6], greater than 10000 nM; in data set [14] it was 68 nM; in data set [10] it was 136 nM. Besides, the selectivity ratio in data set [7] is less than 8; in data set [8], less than 18; in [13] it was 1290; in data set [9], 1390. In [15], this molecule gave a cytotoxic concentration (CC50) at 72 h of 87900 nM. Also, the IC50 in data set [11] was 1310 nM. Besides, it took 189000 nM to reach half-maximal cytotoxicity in [12] (CC50).
For `Cc1ccnc2c1NC(=O)c1cccnc1N2C1CC1` [NEVIRAPINE], the concentration giving a half-maximal response (EC50) in data set [1], in [2], in [3], in data set [4], in data set [5] and in [6] was greater than 10000 nM throughout. Moreover, the 50% effective concentration (EC50) in data set [10] was 190 nM. This molecule registered a CC50 in [12] of 204000 nM.

Broadly, the EC50 is the concentration at which the effect is half-maximal. By IC50 is commonly meant the concentration that inhibits the measured activity by half. The low end stands for higher potency, the high end for lower potency. Broadly, the CC50 is the concentration giving 50% cytotoxicity. Low readings indicate greater toxicity to the cells, high ones lower toxicity to the cells.

For the origin of these results see ChEMBL document CHEMBL2331178, “Novel pyridinone derivatives as non-nucleoside reverse transcriptase inhibitors (NNRTIs) with high potency against NNRTI-resistant HIV-1 strains” (J Med Chem, 2013).
